Consider five compounds from ChEMBL document CHEMBL1142212, “Length effects in antimicrobial peptides of the (RW)n series” (Antimicrob Agents Chemother, 2007).

pIC50: −log10 of the molar value. Converted amounts (≈) assume the structure as drawn. Peptide text beside a SMILES is read from it.

The test system of test [1] is Escherichia coli. Description: Growth inhibition of Escherichia coli D31.
In test [2] the test system is Staphylococcus aureus. Description: Growth inhibition of Staphylococcus aureus ATCC BAA44.
Test [3] relates to Escherichia coli. Nature of the test: Antimicrobial activity against Escherichia coli D31 after 18 hrs. Conditions: D31, 18 h.
In test [4] the test system is Staphylococcus aureus. Nature of the test: Antimicrobial activity against Staphylococcus aureus ATCC BAA44 after 18 hrs.
Another test relates to Erythrocyte. Nature of the test: Hemolytic activity in sheep red blood cells. It counts as functional, Ovis aries. The procedure, abridged: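 Fresh sheep erythrocyte suspension was incubated with peptide in PBS pH 7.2 at 37°C for 30 min, then centrifuged at 3,000 rpm for 10 min. Supernatant was diluted 40-fold in water and read at OD540. Buffer gave 0% and 1% Triton-X gave 100% hemolysis. HD50 is the concentration giving 50% hemolysis, taken from dose-response curves.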

Consider `N=C(N)NCCC[C@H](NC(=O)[C@H](Cc1c[nH]c2ccccc12)NC(=O)[C@H](CCCNC(=N)N)NC(=O)[C@H](Cc1c[nH]c2ccccc12)NC(=O)[C@H](CCCNC(=N)N)NC(=O)[C@H](Cc1c[nH]c2ccccc12)NC(=O)[C@H](CCCNC(=N)N)NC(=O)[C@H](Cc1c[nH]c2ccccc12)NC(=O)[C@@H](N)CCCNC(=N)N)C(=O)N[C@@H](Cc1c[nH]c2ccccc12)C(N)=O`, for which the pIC50 (usually the IC50 on a negative log10 scale, so that one unit is a factor of ten) in the test with Escherichia coli [1] is 5.21; in the test with Staphylococcus aureus [2], 5.44. The MBC50 against Escherichia coli [3] was found to be 7.2 µM (≈ 12.4 µg/mL); in the test on Staphylococcus aureus [4], 6.9 µM (≈ 11.9 µg/mL). Besides, the HD50 with Erythrocyte was 76 µM.
Consider `N=C(N)NCCC[C@H](N)C(=O)N[C@@H](Cc1c[nH]c2ccccc12)C(N)=O` (H-Arg-Trp-NH2), for which the pIC50 in the test on Escherichia coli [1] was 2.37; in the test on Staphylococcus aureus [2], 2.68. The figures for the MBC50 against Escherichia coli [3] and with Staphylococcus aureus [4] were 4700 µM (≈ 1690 µg/mL) and 2300 µM (≈ 827 µg/mL), respectively. In the test on Erythrocyte, this compound gave an HD50 of 8900 µM.
The matching figures for `N=C(N)NCCC[C@H](NC(=O)[C@H](Cc1c[nH]c2ccccc12)NC(=O)[C@@H](N)CCCNC(=N)N)C(=O)N[C@@H](Cc1c[nH]c2ccccc12)C(N)=O` (H-RWRW-NH2): 3.14, 3.68, 990 µM (≈ 695 µg/mL), 620 µM (≈ 435 µg/mL) and 3700 µM.
The matching figures for `N=C(N)NCCC[C@H](NC(=O)[C@H](Cc1c[nH]c2ccccc12)NC(=O)[C@H](CCCNC(=N)N)NC(=O)[C@H](Cc1c[nH]c2ccccc12)NC(=O)[C@@H](N)CCCNC(=N)N)C(=O)N[C@@H](Cc1c[nH]c2ccccc12)C(N)=O` (H-RWRWRW-NH2): 4.80, 5.10, 29 µM (≈ 30.3 µg/mL), 15 µM (≈ 15.7 µg/mL) and 210 µM.
For `N=C(N)NCCC[C@H](NC(=O)[C@H](Cc1c[nH]c2ccccc12)NC(=O)[C@H](CCCNC(=N)N)NC(=O)[C@H](Cc1c[nH]c2ccccc12)NC(=O)[C@H](CCCNC(=N)N)NC(=O)[C@H](Cc1c[nH]c2ccccc12)NC(=O)[C@@H](N)CCCNC(=N)N)C(=O)N[C@@H](Cc1c[nH]c2ccccc12)C(N)=O` (H-RWRWRWRW-NH2) the same measures were 5.02, 5.29, 14 µM (≈ 19.4 µg/mL), 12 µM (≈ 16.6 µg/mL) and 100 µM.
